Results taken from ChEMBL document CHEMBL1641444, “Synthesis and evaluation of 6-[1-(2-[(18)F]fluoro-3-pyridyl)-5-methyl-1H-1,2,3-triazol-4-yl]quinoline for positron emission tomography imaging of the metabotropic glutamate receptor type 1 in brain” (Bioorg Med Chem, 2011).

Assays:
Cerebellum [1] = assay: Biodistribution in cerebellum of Sprague-Dawley rat at 17 MBq, iv after 30 mins by dissection method; assay type: ADME, organism-based; settings: in vivo, 0.5 h
Outline: (§1)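 The [18F]ligand was given to rats as a saline solution (average 17 MBq, about 0.11 nmol) via the tail vein. Three rats per time point were killed by cervical dislocation at 5, 15 and 30 min. Dissected tissues were gamma-counted with decay correction, and results are expressed as % injected dose per gram of wet tissue.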

Hippocampus [2] = assay: Biodistribution in hippocampus of Sprague-Dawley rat at 17 MBq, iv after 5 mins by dissection method; assay type: ADME, organism-based; settings: in vivo; outline: as §1
Thalamus [3] = assay: Biodistribution in thalamus of Sprague-Dawley rat at 17 MBq, iv after 30 mins by dissection method; assay type: ADME, organism-based; settings: in vivo, 0.5 h
Outline: (§2)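 [¹⁸F]7a in saline (average 17 MBq/200 µL, 0.11 nmol) was given by tail vein. Rats were killed by cervical dislocation at 5, 15 or 30 min, with three rats per time point. Tissue radioactivity was measured by gamma counting, decay-corrected and expressed as %ID per gram of wet tissue.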

Liver [4] = assay: Biodistribution in liver of Sprague-Dawley rat at 17 MBq, iv after 15 mins by dissection method; assay type: ADME, organism-based; settings: in vivo, 0.25 h; outline: as §1
Lung [5] = assay: Biodistribution in lung of Sprague-Dawley rat at 17 MBq, iv after 30 mins by dissection method; assay type: ADME, organism-based; settings: in vivo, 0.5 h; outline: as §2
Bone [6] = assay: Biodistribution in bone of Sprague-Dawley rat at 17 MBq, iv after 15 mins by dissection method; assay type: ADME, organism-based, Bone element; settings: in vivo, 0.25 h; outline: as §1
Thalamus [7] = assay: Biodistribution in thalamus of Sprague-Dawley rat at 17 MBq, iv after 5 mins by dissection method; assay type: ADME, organism-based; settings: in vivo; outline: as §2
Muscle tissue [8] = assay: Biodistribution in muscle of Sprague-Dawley rat at 17 MBq, iv after 30 mins by dissection method; assay type: ADME, organism-based; settings: in vivo, 0.5 h; outline: as §2
Bone [9] = assay: Biodistribution in bone of Sprague-Dawley rat at 17 MBq, iv after 5 mins by dissection method; assay type: ADME, organism-based, Bone element; settings: in vivo; outline: as §1
Heart = assay: Biodistribution in heart of Sprague-Dawley rat at 17 MBq, iv after 5 mins by dissection method; assay type: ADME, organism-based; settings: in vivo; outline: as §1
Bone [10] = assay: Biodistribution in bone of Sprague-Dawley rat at 17 MBq, iv after 30 mins by dissection method; assay type: ADME, organism-based, Bone element; settings: in vivo, 0.5 h; outline: as §1
Striatum [11] = assay: Biodistribution in striatum of Sprague-Dawley rat at 17 MBq, iv after 15 mins by dissection method; assay type: ADME, organism-based; settings: in vivo, 0.25 h; outline: as §2
Liver [12] = assay: Biodistribution in liver of Sprague-Dawley rat at 17 MBq, iv after 30 mins by dissection method; assay type: ADME, organism-based; settings: in vivo, 0.5 h; outline: as §2
Cerebellum [13] = assay: Biodistribution in cerebellum of Sprague-Dawley rat at 17 MBq, iv after 15 mins by dissection method; assay type: ADME, organism-based; settings: in vivo, 0.25 h; outline: as §1
Pancreas [14] = assay: Biodistribution in pancreas of Sprague-Dawley rat at 17 MBq, iv after 5 mins by dissection method; assay type: ADME, organism-based; settings: in vivo; outline: as §2
Spleen [15] = assay: Biodistribution in spleen of Sprague-Dawley rat at 17 MBq, iv after 30 mins by dissection method; assay type: ADME, organism-based; settings: in vivo, 0.5 h; outline: as §2
Pancreas [16] = assay: Biodistribution in pancreas of Sprague-Dawley rat at 17 MBq, iv after 15 mins by dissection method; assay type: ADME, organism-based; settings: in vivo, 0.25 h; outline: as §2
Cerebral cortex [17] = assay: Biodistribution in cerebral cortex of Sprague-Dawley rat at 17 MBq, iv after 15 mins by dissection method; assay type: ADME, organism-based; settings: in vivo, 0.25 h; outline: as §1
Cerebellum [18] = assay: Biodistribution in cerebellum of Sprague-Dawley rat at 17 MBq, iv after 5 mins by dissection method; assay type: ADME, organism-based; settings: in vivo; outline: as §1
[19] = Biodistribution in small intestine of Sprague-Dawley rat at 17 MBq, iv after 30 mins by dissection method; assay type: ADME, organism-based; settings: in vivo, 0.5 h; outline: as §2
Muscle tissue [20] = assay: Biodistribution in muscle of Sprague-Dawley rat at 17 MBq, iv after 5 mins by dissection method; assay type: ADME, organism-based; settings: in vivo; outline: as §2
[21] = Biodistribution in small intestine of Sprague-Dawley rat at 17 MBq, iv after 5 mins by dissection method; assay type: ADME, organism-based; settings: in vivo; outline: as §2
Spleen [22] = assay: Biodistribution in spleen of Sprague-Dawley rat at 17 MBq, iv after 15 mins by dissection method; assay type: ADME, organism-based; settings: in vivo, 0.25 h; outline: as §2
Blood = assay: Biodistribution in blood of Sprague-Dawley rat at 17 MBq, iv after 30 mins by dissection method; assay type: ADME, organism-based; settings: in vivo, 0.5 h; outline: as §1
Hippocampus [23] = assay: Biodistribution in hippocampus of Sprague-Dawley rat at 17 MBq, iv after 30 mins by dissection method; assay type: ADME, organism-based; settings: in vivo, 0.5 h; outline: as §1
[24] = Ratio of drug uptake in Sprague-Dawley rat striatum to medulla at 17 MBq, iv after 10 to 15 mins by small-animal PET; settings: in vivo
[25] = Biodistribution in small intestine of Sprague-Dawley rat at 17 MBq, iv after 15 mins by dissection method; assay type: ADME, organism-based; settings: in vivo, 0.25 h; outline: as §2
Liver [26] = assay: Biodistribution in liver of Sprague-Dawley rat at 17 MBq, iv after 5 mins by dissection method; assay type: ADME, organism-based; settings: in vivo; outline: as §2
[27] = Ratio of drug uptake in Sprague-Dawley rat cerebellum to medulla at 17 MBq, iv after 10 to 15 mins by small-animal PET; settings: in vivo
[28] = Metabolic stability in plasma of ddy mouse assessed as reduction of parent compound level at 3.7 MBq, iv after 5 mins by HPLC analysis; design: scale not given: the % may be the effect or the level left
[29] = Ratio of drug uptake in Sprague-Dawley rat thalamus to medulla at 17 MBq, iv after 10 to 15 mins by small-animal PET; settings: in vivo
Cerebral cortex [30] = assay: Biodistribution in cerebral cortex of Sprague-Dawley rat at 17 MBq, iv after 30 mins by dissection method; assay type: ADME, organism-based; settings: in vivo, 0.5 h; outline: as §1
[31] = Biodistribution in whole brain of Sprague-Dawley rat at 17 MBq, iv after 15 mins by dissection method; assay type: ADME, organism-based; settings: in vivo, 0.25 h; outline: as §2
[32] = test system: Cerebellum (Mus musculus); assay: Metabolic stability in cerebellum of mouse assessed as reduction of parent compound level at 3.7 MBq, iv after 30 mins by HPLC analysis; design: scale not given: the % may be the effect or the level left; settings: in vivo, 0.5 h
Thalamus [33] = assay: Biodistribution in thalamus of Sprague-Dawley rat at 17 MBq, iv after 15 mins by dissection method; assay type: ADME, organism-based; settings: in vivo, 0.25 h; outline: as §2
Lung [34] = assay: Biodistribution in lung of Sprague-Dawley rat at 17 MBq, iv after 5 mins by dissection method; assay type: ADME, organism-based; settings: in vivo; outline: as §2
[35] = Biodistribution in pons-medulla of Sprague-Dawley rat at 17 MBq, iv after 5 mins by dissection method; assay type: ADME, organism-based; settings: in vivo; outline: as §2
[36] = test system: Cerebellum (Mus musculus); assay: Metabolic stability in cerebellum of mouse assessed as reduction of parent compound level at 3.7 MBq, iv after 15 mins by HPLC analysis; design: scale not given: the % may be the effect or the level left; settings: in vivo, 0.25 h
Kidney = assay: Biodistribution in kidney of Sprague-Dawley rat at 17 MBq, iv after 5 mins by dissection method; assay type: ADME, organism-based; settings: in vivo; outline: as §1
Striatum [37] = assay: Biodistribution in striatum of Sprague-Dawley rat at 17 MBq, iv after 5 mins by dissection method; assay type: ADME, organism-based; settings: in vivo; outline: as §2
Spleen [38] = assay: Biodistribution in spleen of Sprague-Dawley rat at 17 MBq, iv after 5 mins by dissection method; assay type: ADME, organism-based; settings: in vivo; outline: as §2
[39] = Biodistribution in olfactory bulb of Sprague-Dawley rat at 17 MBq, iv after 30 mins by dissection method; assay type: ADME, organism-based; settings: in vivo, 0.5 h; outline: as §2
Striatum [40] = assay: Biodistribution in striatum of Sprague-Dawley rat at 17 MBq, iv after 30 mins by dissection method; assay type: ADME, organism-based; settings: in vivo, 0.5 h; outline: as §2

## Cc1c(-c2ccc3ncccc3c2)nnn1-c1cccnc1[18F]
Cerebellum [1]
  Drug uptake: 0.2 % ID/g
Hippocampus [2]
  Drug uptake: 0.58 % ID/g
Thalamus [3]
  Drug uptake: 0.1 % ID/g
Liver [4]
  Drug uptake: 2.04 % ID/g
Lung [5]
  Drug uptake: 0.17 % ID/g
Bone [6]
  Drug uptake: 0.15 % ID/g
Thalamus [7]
  Drug uptake: 0.73 % ID/g
Muscle tissue [8]
  Drug uptake: 0.1 % ID/g
Bone [9]
  Drug uptake: 0.22 % ID/g
Heart
  Drug uptake: 0.47 % ID/g
Bone [10]
  Drug uptake: 0.22 % ID/g
Striatum [11]
  Drug uptake: 0.23 % ID/g
Liver [12]
  Drug uptake: 1.93 % ID/g
Cerebellum [13]
  Drug uptake: 0.54 % ID/g
Pancreas [14]
  Drug uptake: 0.75 % ID/g
Spleen [15]
  Drug uptake: 0.16 % ID/g
Pancreas [16]
  Drug uptake: 0.34 % ID/g
Cerebral cortex [17]
  Drug uptake: 0.2 % ID/g
Cerebellum [18]
  Drug uptake: 1.21 % ID/g
[19]
  Drug uptake: 1.74 % ID/g
Muscle tissue [20]
  Drug uptake: 0.28 % ID/g
[21]
  Drug uptake: 3.06 % ID/g
Spleen [22]
  Drug uptake: 0.25 % ID/g
Blood
  Drug uptake: 0.15 % ID/g
Hippocampus [23]
  Drug uptake: 0.09 % ID/g
[24]
  Ratio: 1.55
[25]
  Drug uptake: 4.64 % ID/g
Liver [26]
  Drug uptake: 2.3 % ID/g
[27]
  Ratio: 3.73
[28]
  Stability: 57%
[29]
  Ratio: 1.91
Cerebral cortex [30]
  Drug uptake: 0.09 % ID/g
[31]
  Drug uptake: 0.23 % ID/g
[32]
  Stability: 67%
Thalamus [33]
  Drug uptake: 0.29 % ID/g
Lung [34]
  Drug uptake: 0.5 % ID/g
[35]
  Drug uptake: 0.47 % ID/g
[36]
  Stability: 91%
Kidney
  Drug uptake: 0.76 % ID/g
Striatum [37]
  Drug uptake: 0.54 % ID/g
Spleen [38]
  Drug uptake: 0.43 % ID/g
[39]
  Drug uptake: 0.1 % ID/g
Striatum [40]
  Drug uptake: 0.11 % ID/g
